Measurements reported in ChEMBL document CHEMBL3120069, “Chemical genetics-based discovery of indole derivatives as HCV NS5B polymerase inhibitors” (Eur J Med Chem, 2014).

Tests used:
[1] = system: Hepatitis C virus; assay: Antiviral activity against Hepatitis C virus Con1 Bart79I genotype 1b expressing YFP infected in human Huh7.5 cells assessed as NS5A S2204I mutant synthesis at 10 uM after 48 hrs by FACS analysis (reference value: 52.2%); format: functional, Hepacivirus hominis, subtype 1b Con1 Bart79I, Huh-7
In short: (§1)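 Huh7.5 cells stably carrying Bart79I-YFP subgenomic replicon (G418 selection), treated with DMSO or compound. Dose series over 5 days (120 h), or 10 M with sampling at 24, 48, 72 h. Cells washed, resuspended in PBS, and NS5A-YFP-positive cells counted by FACS. EC50 and T1/2 taken from response curves.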

[2] = system: Hepatitis C virus; assay: Antiviral activity against Hepatitis C virus Con1 Bart79I genotype 1b expressing YFP infected in human Huh7.5 cells assessed as inhibition of NS5A S2204I mutant synthesis after 120 hrs by FACS analysis; format: functional, organism-based; conditions: subtype 1b Con1 Bart79I; in short: as §1
[3] = system: Hepatitis C virus; assay: Antiviral activity against Hepatitis C virus Con1 Bart79I genotype 1b expressing YFP infected in human Huh7.5 cells assessed as NS5A S2204I mutant synthesis at 2 uM after 120 hrs by FACS analysis (reference value: 66%); format: functional, Hepacivirus hominis, subtype 1b Con1 Bart79I, Huh-7; in short: as §1
[4] = system: Hepatitis C virus; assay: Antiviral activity against Hepatitis C virus Con1 Bart79I genotype 1b infected in human Huh7.5 cells assessed as time required for reducing NS5A S2204I mutant level by half at 10 uM by Western blot analysis; format: functional, organism-based; conditions: Hepacivirus hominis, subtype 1b Con1 Bart79I, Huh-7
In short: (§2)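 Bart79I replicon Huh7.5 cells, 1.5×10⁵/well, treated with DMSO or compound. Dose series for 5 days (120 h), or 10 M for 24, 48, 72 h. Lysed in RIPA with protease inhibitors and protein quantified by Bradford. NS5A and β-actin measured by Western blot, with NS5A normalized to β-actin. EC50 and T1/2 taken from response curves.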

[5] = system: Hepatitis C virus; assay: Antiviral activity against Hepatitis C virus Con1 Bart79I genotype 1b infected in human Huh7.5 cells assessed as inhibition of NS5A S2204I mutant synthesis after 120 hrs by Western blot analysis; format: functional, organism-based; conditions: subtype 1b Con1 Bart79I; in short: as §2
[6] = Selectivity ratio of EC50 for Hepatitis C virus JFH-1 J6 genotype 2a to EC50 for Hepatitis C virus Con1 Bart79I genotype 1b expressing NS5A S2204I mutant; format: functional
[7] = system: Hepatitis C virus; assay: Antiviral activity against Hepatitis C virus Con1 Bart79I genotype 1b expressing NS5A S2204I mutant infected in human Huh7.5 cells assessed as time required for reducing viral RNA level by half at 10 uM by real time qRT-PCR analysis; format: functional, organism-based; conditions: Hepacivirus hominis, subtype 1b Con1 Bart79I, Huh-7
In short: (§3)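 Huh7.5 cells stably carrying Bart79I genotype 1b subgenomic replicon (G418 750 mg/ml selection, 3 weeks), 3×10⁵ cells/well with DMSO or compound. Dose series over 72 h, or 10 M for increasing periods. Viral and host GAPDH RNA measured by real-time qRT-PCR. EC50 and T1/2 taken from response curves of triplicate experiments.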

[8] = system: Hepatitis C virus; assay: Antiviral activity against Hepatitis C virus Con1 Bart79I genotype 1b expressing NS5A S2204I mutant infected in human Huh7.5 cells assessed as inhibition of viral RNA replication after 72 hrs by real time qRT-PCR analysis; format: functional, organism-based; conditions: subtype 1b Con1 Bart79I; in short: as §3
[9] = system: Hepatitis C virus; assay: Antiviral activity against Hepatitis C virus JFH-1 J6 genotype 2a infected in human Huh7.5 cells assessed as time required for reducing viral RNA level by half at 10 uM by real time qRT-PCR analysis; format: functional, organism-based; conditions: Hepacivirus hominis, subtype 2a JFH1 J6, Huh-7
In short: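 J6/JFH1 RNA-transfected Huh7.5 cells held at 10 µM compound for increasing periods; HCV and host GAPDH RNA measured by real-time qRT-PCR. Triplicates, mean ± SD; T1/2 for halving viral RNA from the time-response curve.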

[10] = system: Hepatitis C virus; assay: Antiviral activity against Hepatitis C virus JFH-1 J6 genotype 2a infected in human Huh7.5 cells assessed as inhibition of viral RNA replication after 72 hrs by real time qRT-PCR analysis; format: functional, organism-based
[11] = system: Hepatitis C virus; assay: Antiviral activity against Hepatitis C virus JFH-1 J6 genotype 2a infected in human Huh7.5 cells assessed as time required for reducing viral RNA level by half at 10 uM by luciferase reporter gene assay; format: functional, organism-based; conditions: Hepacivirus hominis, subtype 2a JFH1 J6, Huh-7
In short: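 Rluc-J6/JFH1 RNA-transfected Huh7.5 cells given 10 µM compound; renilla luciferase and cell viability measured at 24, 48, 72 h. T1/2 for halving replication taken from the time-response curve.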

[12] = system: Hepatitis C virus; assay: Antiviral activity against Hepatitis C virus Con1 Bart79I genotype 1b expressing YFP/NS5A S2204I mutant infected in human Huh7.5 cells assessed as inhibition of viral RNA replication after 72 hrs by real time qRT-PCR analysis; conditions: subtype 1b Con1 Bart79I, Huh-7, 72 h

With `C/C(=C\c1c[nH]c2ccc(C#N)cc12)C(=O)Nc1ccc(C(C)(C)C)cc1` the Activity [1] was 11.8%, the inhibition ([2]; Hepacivirus hominis, Huh-7) was “Dose-dependent effect” and the EC50 ([2]; Huh-7, 120 h) was 1030 nM. The Activity [3] was 4.2%, the T1/2 [4] was 31.7 h and the inhibition ([5]; Hepacivirus hominis, Huh-7) was “Dose-dependent effect”. The EC50 ([5]; Huh-7, 120 h) was 2500 nM, the “Ratio EC50” value [6] was 3.2 and the T1/2 [7] was 31.5 h. The inhibition ([8]; Hepacivirus hominis, Huh-7) was “Dose-dependent effect”, the EC50 ([8]; Huh-7, 72 h) was 600 nM and the T1/2 [9] was 17.2 h. For the same compound, the inhibition ([10]; Hepacivirus hominis, subtype 2a JFH1 J6, Huh-7) was “Dose-dependent effect”, the EC50 ([10]; subtype 2a JFH1 J6, Huh-7, 72 h) was 1900 nM and the T1/2 [11] was 16.4 h. The EC50 [12] was 4770 nM.
